As usually defined, the inhibition is the drop in the measured response relative to a control, in per cent. By residual activity is commonly meant the share of the control activity or signal that is left under treatment. Lower therefore signals little activity left.

The structures appear in SMILES notation. Activity calls are given as the source filed them. The rule behind the calls is not given here.

We go through three compounds from ChEMBL document CHEMBL5696442, “Discovery of type II inhibitors of TGFβ-activated kinase 1 (TAK1) and mitogen-activated protein kinase kinase kinase kinase 2 (MAP4K2)” (J Med Chem, 2015).

Experiment [1] has as its target Serine/threonine-protein kinase 4 (Homo sapiens) (UniProt Q13043). Kind of experiment: Inhibition of MST1 Lys1 labeling site harbouring AIHKETGQIVAIKQVPVESDLQEIIK in human A-375 cells at 5 uM by KiNativ Profiling analysis relative to control.
For experiment [2], the system named is Mast/stem cell growth factor receptor Kit (Homo sapiens), P10721 [A829P]. Put plainly: Inhibition of KIT A829P mutant (unknown origin) at 1 uM by Ambit Kinomescan binding assay relative to control; values are per cent of control.
Experiment [3] addresses Serine/threonine-protein kinase 32C (Homo sapiens) (UniProt Q86UX6). Put plainly: Inhibition of YANK3 Lys2 labeling site in human A-375 cells at 0.05 uM by KiNativ Profiling analysis relative to control. In kind it is cell-based.
Experiment [4] has as its target Dual specificity protein kinase CLK1 (Homo sapiens) (UniProt P49759). Kind of experiment: Inhibition of CLK1 (unknown origin) at 1 uM by Ambit Kinomescan binding assay relative to control; values are per cent of control.
The test system of experiment [5] is Epidermal growth factor receptor (Homo sapiens), P00533 [UNDEFINED MUTATION]. Conditions: dose 1.0 µM.
Experiment [6] has as its target Ephrin type-B receptor 6 (Homo sapiens) (UniProt O15197). Put plainly: Inhibition of EPHB6 (unknown origin) at 1 uM by Ambit Kinomescan binding assay relative to control; values are per cent of control.
Experiment [7] has as its target 5'-AMP-activated protein kinase catalytic subunit alpha-2 (Homo sapiens) (UniProt P54646). Kind of experiment: Inhibition of AMPKa2 Lys2 labeling site in human A-375 cells at 5 uM by KiNativ Profiling analysis relative to control. The experiment is classed as cell-based.
The next experiment concerns 293-IL-1R. Kind of experiment: Inhibition of IL-1alpha induced p105 phosphorylation level in human 293-IL-1R cells preincubated for 1 hr followed by IL-1 alpha stimulation and measured after 30 mins by Western blot analysis. In kind it is functional, cell-based. As to conditions: dose 0.01-10 µM. Background: A western blot detects proteins with antibodies after separation by electrophoresis.

Experiment [8] deals with Non-receptor tyrosine-protein kinase TYK2 (Homo sapiens) (UniProt P29597). Put plainly: Inhibition of TYK2 JH1 catalytic domain (unknown origin) at 10 uM by Ambit Kinomescan binding assay relative to control; values are per cent of control.
In experiment [9] the target is Tyrosine-protein kinase receptor UFO (Homo sapiens) (UniProt P30530). Kind of experiment: Inhibition of AXL (unknown origin) at 10 uM by Ambit Kinomescan binding assay. An outline of the steps: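 In vitro ATP-site competition binding assay against a panel of over 420 kinases (KinomeScan), with compound tested at 10 or 1 μM.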
Experiment [10] addresses Serine/threonine-protein kinase PLK3 (Homo sapiens) (UniProt Q9H4B4). Put plainly: Inhibition of PLK3 (unknown origin) at 10 uM by Ambit Kinomescan binding assay.
Experiment [11] deals with Mitogen-activated protein kinase kinase kinase 4 (Homo sapiens) (UniProt Q9Y6R4). Put plainly: Inhibition of MAP3K4 (unknown origin) at 10 uM by Ambit Kinomescan binding assay.
The target of experiment [12] is T1, Mitogen-activated protein kinase kinase kinase kinase 2 (Homo sapiens) (UniProt Q12851).
T1 sequence (whole entry): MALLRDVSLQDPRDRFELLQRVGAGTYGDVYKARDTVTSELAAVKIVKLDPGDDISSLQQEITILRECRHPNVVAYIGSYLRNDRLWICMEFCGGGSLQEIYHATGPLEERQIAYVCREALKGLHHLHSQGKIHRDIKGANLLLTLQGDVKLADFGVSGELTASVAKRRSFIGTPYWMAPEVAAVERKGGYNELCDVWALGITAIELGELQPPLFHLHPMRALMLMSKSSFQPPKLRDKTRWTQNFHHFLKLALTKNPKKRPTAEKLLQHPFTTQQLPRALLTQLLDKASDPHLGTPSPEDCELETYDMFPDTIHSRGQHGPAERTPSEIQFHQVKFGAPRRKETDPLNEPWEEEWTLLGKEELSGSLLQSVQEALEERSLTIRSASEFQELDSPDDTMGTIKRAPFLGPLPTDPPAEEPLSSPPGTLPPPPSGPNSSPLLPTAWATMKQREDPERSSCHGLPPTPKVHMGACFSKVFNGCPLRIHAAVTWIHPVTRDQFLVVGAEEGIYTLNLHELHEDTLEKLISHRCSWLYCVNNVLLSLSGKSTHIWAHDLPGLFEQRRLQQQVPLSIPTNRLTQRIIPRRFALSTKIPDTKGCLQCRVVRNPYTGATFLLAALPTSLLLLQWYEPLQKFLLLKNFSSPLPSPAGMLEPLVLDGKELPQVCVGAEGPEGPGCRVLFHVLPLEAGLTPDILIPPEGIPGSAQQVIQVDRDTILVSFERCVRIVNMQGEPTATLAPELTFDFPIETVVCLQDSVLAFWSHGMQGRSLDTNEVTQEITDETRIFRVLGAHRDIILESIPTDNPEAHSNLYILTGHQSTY
Put plainly: Inhibition of MAP4K2 (GCK) Lys1 labeling site in human A-375 cells at 0.05 uM by KiNativ Profiling analysis relative to control. The experiment is classed as cell-based.

Experiment [13] has as its target Calcium/calmodulin-dependent protein kinase type II subunit gamma (Homo sapiens) (UniProt Q13555). Kind of experiment: Inhibition of CaMK2g K1 labeling site in human Huh-7 cells at 1 uM by KiNativ Profiling analysis relative to control. The experiment is classed as cell-based.
In experiment [14] the test system is Epidermal growth factor receptor (Homo sapiens), P00533 [UNDEFINED MUTATION]. Kind of experiment: Inhibition of EGFR E746-A750del mutant (unknown origin) at 10 uM by Ambit Kinomescan binding assay relative to control.
For experiment [15], the target named is Casein kinase II subunit alpha (Homo sapiens) (UniProt P68400). Put plainly: Inhibition of CK2a1 in human Huh-7 cells at 1 uM by KiNativ Profiling analysis relative to control. In kind it is cell-based.
The target in experiment [16] is Cyclin-G-associated kinase (Homo sapiens) (UniProt O14976). Kind of experiment: Inhibition of GAK (unknown origin) at 10 uM by Ambit Kinomescan binding assay relative to control.
In experiment [17] the target is Serine/threonine-protein kinase 4 (Homo sapiens) (UniProt Q13043). Kind of experiment: Inhibition of MST1 Lys2 labeling site harbouring DIKAGNILLNTEGHAK in human Huh-7 cell lysate at 1 uM by KiNativ Profiling analysis relative to control.
Experiment [18] has as its target Cyclin-dependent kinase 6 (Homo sapiens) (UniProt Q00534). Kind of experiment: Inhibition of CDK6 Lys2 labeling site in human Huh-7 cell lysate at 1 uM by KiNativ Profiling analysis relative to control. The experiment is classed as subcellular.
Experiment [19] addresses Epidermal growth factor receptor (Homo sapiens) (UniProt P00533). Put plainly: Inhibition of EGFR Lys1 labeling site harbouring IPVAIKELR in human Huh-7 cells at 1 uM by KiNativ Profiling analysis relative to control. In kind it is cell-based.
Experiment [20] has the same target. Kind of experiment: Inhibition of EGFR Lys1 labeling site harbouring GLWIPEGEKVKIPVAIKELR in human Huh-7 cell lysate at 1 uM by KiNativ Profiling analysis relative to control. In kind it is subcellular.
The target of experiment [21] is Ribosomal protein S6 kinase delta-1 (Homo sapiens) (UniProt Q96S38). Kind of experiment: Inhibition of RSKL1 domain1 Protein Kinase Domain labeling site in human Huh-7 cell lysate at 1 uM by KiNativ Profiling analysis relative to control. In kind it is subcellular.

Chain of Epidermal growth factor receptor (Homo sapiens), P00533 [UNDEFINED MUTATION] (P00533 whole entry, looked up, stated change not applied): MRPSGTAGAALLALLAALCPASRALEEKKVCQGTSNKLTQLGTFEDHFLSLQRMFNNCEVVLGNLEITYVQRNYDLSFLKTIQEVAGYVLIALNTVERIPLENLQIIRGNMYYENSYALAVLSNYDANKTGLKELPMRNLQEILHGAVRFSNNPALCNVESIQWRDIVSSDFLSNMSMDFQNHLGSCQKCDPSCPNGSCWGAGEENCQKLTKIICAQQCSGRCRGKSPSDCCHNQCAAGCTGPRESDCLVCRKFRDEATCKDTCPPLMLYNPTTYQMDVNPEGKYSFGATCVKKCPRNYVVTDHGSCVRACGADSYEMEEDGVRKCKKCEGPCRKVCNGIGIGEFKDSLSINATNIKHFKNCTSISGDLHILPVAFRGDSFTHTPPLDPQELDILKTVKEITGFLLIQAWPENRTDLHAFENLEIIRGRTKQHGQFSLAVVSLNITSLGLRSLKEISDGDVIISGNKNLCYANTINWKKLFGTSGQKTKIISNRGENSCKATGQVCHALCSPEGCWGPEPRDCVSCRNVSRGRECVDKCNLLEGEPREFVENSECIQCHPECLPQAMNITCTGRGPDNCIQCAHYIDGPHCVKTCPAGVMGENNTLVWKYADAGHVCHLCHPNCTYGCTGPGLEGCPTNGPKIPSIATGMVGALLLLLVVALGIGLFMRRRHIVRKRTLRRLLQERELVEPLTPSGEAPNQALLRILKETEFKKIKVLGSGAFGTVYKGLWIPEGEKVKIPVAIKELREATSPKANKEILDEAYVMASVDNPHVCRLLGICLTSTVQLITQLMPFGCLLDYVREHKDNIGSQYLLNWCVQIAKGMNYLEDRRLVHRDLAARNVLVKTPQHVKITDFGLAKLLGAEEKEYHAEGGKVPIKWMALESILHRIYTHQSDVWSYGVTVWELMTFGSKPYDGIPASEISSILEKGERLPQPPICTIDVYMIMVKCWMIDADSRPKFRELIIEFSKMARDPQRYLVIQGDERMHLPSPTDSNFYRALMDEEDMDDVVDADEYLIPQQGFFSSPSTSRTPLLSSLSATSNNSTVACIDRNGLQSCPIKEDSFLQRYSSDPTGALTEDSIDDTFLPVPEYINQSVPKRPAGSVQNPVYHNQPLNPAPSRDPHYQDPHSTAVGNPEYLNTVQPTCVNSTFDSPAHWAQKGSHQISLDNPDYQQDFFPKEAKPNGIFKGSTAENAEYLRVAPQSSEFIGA
Chain of Epidermal growth factor receptor (Homo sapiens) (P00533 whole entry): as the sequence (P00533 whole entry, looked up, stated change not applied) above
Chain of Serine/threonine-protein kinase 4 (Homo sapiens) (Q13043 whole entry, looked up): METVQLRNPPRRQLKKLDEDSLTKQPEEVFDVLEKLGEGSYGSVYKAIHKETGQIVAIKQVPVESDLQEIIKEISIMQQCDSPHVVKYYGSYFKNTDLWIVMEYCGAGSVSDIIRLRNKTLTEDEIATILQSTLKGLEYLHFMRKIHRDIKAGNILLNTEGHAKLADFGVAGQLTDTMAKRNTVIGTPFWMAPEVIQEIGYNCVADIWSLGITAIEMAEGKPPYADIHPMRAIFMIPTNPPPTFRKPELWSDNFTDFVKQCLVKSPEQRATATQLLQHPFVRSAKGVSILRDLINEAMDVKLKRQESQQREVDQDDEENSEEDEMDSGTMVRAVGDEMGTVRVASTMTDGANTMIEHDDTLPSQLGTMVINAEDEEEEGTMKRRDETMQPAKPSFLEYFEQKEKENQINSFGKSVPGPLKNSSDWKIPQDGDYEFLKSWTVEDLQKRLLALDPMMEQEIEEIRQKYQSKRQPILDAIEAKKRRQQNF
Chain of Cyclin-dependent kinase 6 (Homo sapiens) (Q00534 whole entry): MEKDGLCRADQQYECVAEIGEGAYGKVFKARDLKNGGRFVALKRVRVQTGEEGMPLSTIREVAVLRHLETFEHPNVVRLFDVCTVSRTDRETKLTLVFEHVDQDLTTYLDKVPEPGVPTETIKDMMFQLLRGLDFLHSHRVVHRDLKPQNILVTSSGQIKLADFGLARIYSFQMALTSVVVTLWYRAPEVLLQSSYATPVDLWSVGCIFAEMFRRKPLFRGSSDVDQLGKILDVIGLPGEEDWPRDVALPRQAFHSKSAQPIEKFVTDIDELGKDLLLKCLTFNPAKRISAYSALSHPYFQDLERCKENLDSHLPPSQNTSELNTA
Chain of Serine/threonine-protein kinase 32C (Homo sapiens) (Q86UX6 whole entry): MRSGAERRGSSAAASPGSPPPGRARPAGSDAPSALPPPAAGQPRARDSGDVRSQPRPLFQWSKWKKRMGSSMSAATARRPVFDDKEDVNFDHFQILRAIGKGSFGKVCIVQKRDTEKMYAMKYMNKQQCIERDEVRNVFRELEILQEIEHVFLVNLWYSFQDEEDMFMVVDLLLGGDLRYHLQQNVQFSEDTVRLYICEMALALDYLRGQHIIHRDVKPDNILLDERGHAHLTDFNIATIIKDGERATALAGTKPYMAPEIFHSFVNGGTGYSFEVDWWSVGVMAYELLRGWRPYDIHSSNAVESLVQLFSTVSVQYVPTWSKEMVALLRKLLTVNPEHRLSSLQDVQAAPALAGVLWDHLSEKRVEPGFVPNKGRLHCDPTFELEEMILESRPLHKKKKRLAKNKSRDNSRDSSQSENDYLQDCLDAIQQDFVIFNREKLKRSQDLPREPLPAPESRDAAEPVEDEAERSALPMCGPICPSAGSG
Chain of Calcium/calmodulin-dependent protein kinase type II subunit gamma (Homo sapiens) (Q13555 whole entry): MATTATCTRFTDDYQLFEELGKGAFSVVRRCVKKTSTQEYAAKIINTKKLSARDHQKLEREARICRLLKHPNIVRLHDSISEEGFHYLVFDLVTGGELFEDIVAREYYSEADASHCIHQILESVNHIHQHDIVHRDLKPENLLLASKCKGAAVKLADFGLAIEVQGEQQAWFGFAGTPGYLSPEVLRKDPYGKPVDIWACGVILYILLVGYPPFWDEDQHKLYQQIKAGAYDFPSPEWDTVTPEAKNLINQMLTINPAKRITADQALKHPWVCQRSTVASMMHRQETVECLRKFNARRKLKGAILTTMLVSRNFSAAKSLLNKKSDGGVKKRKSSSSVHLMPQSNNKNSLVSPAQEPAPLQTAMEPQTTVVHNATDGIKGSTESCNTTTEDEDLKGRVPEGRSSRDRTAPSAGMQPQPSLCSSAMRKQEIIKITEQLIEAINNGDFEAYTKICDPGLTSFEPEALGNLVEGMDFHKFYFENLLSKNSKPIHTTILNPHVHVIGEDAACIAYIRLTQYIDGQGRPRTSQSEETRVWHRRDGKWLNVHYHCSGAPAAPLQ
Chain of Casein kinase II subunit alpha (Homo sapiens) (P68400 whole entry, looked up): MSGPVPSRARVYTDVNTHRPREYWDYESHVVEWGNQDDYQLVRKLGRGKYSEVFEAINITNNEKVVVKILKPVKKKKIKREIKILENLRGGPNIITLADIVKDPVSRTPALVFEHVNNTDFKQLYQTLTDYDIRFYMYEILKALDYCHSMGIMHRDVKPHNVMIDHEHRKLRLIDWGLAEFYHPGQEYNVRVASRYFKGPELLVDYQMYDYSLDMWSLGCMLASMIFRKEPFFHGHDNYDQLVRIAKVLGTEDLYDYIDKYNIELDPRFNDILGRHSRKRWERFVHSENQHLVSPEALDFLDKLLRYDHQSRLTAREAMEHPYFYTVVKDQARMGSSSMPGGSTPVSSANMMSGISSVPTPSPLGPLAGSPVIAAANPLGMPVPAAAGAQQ

`CCN1CCN(Cc2ccc(NC(=O)c3ccc(C)c(/C=C/c4cnc5[nH]ccc5c4OC)c3)cc2C(F)(F)F)CC1`: the inhibition in experiment [1] is 16.1%; in experiment [3] it was -4.2%; in [5] it was 0.5%; in experiment [7] it was 18.5%. The residual activity worked out at 8% in [2], 59% in experiment [4] and 2.8% in experiment [6].

As to `CCN1CCN(Cc2ccc(NC(=O)c3ccc(C)c(Oc4ccnc5[nH]ccc45)c3)cc2C(F)(F)F)CC1`, the inhibition result in the experiment with 293-IL-1R is “Dose-Dependent Effect”; in [12] it was 98.2%; in experiment [13], -7.7%; in experiment [14], 8.4%; in experiment [15] it was 16%; in experiment [16], 31%. Also, the residual activity in [8] turned out to be 0%. In addition, the inhibition result in experiment [9], in [10] and in experiment [11] was “inactive” in each case.

For the compound `CNc1cc(Oc2cc(C(=O)Nc3cc(N4CCN(C)CC4)cc(C(F)(F)F)c3)ccc2C)ncn1`, the inhibition in experiment [17] is 8.2%; in [18] it was -1.9%; in [19], 7.2%; in experiment [20] it was 9.9%; in experiment [21], 15.7%.
